# Laboratory results as given in ChEMBL document CHEMBL1131436, “Repaglinide and related hypoglycemic benzoic acid derivatives” (1998).
# Assays:
# Rattus norvegicus [1] = assay: Maximum % decrease of blood glucose (deltaBG) was observed within 4 hour after administration orally at 25 mg/kg dose to fasted adult female rats versus a control group; NS =' not significant'; assay type: functional, organism-based; set-up: dose 25 mg/kg
# Procedure, shortened: (§1)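 Female Wistar rats (Chbb THOM, SPF, 200-220 g), fasted 24 h, dosed orally by gavage as suspension in 1.5% Tylose methylcellulose (10 mL/kg). Whole blood from retrobulbar plexus under light halothane, deproteinized with 0.33 M HClO4; glucose by hexokinase/G6PDH, hourly up to 4 h. % decrease vs control group (N = 7), Student's t-test, P ≤ 0.05.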
# Rattus norvegicus [2] = assay: Maximum % decrease of blood glucose (deltaBG) was observed within 4 hour after administration orally at 1 mg/kg dose to fasted adult female rats versus a control group; assay type: functional; conditions: route oral; procedure, shortened: as §1
# Rattus norvegicus [3] = assay: Maximum % decrease of blood glucose (deltaBG) was observed within 4 hour after administration orally at 10 mg/kg dose to fasted adult female rats versus a control group; assay type: functional; conditions: route oral; procedure, shortened: as §1
# Rattus norvegicus [4] = assay: Maximum % decrease of blood glucose (deltaBG) was observed within 4 hour after administration orally at 1 mg/kg dose to fasted adult female rats versus a control group; NS =' not significant'; assay type: functional, organism-based; set-up: dose 1 mg/kg; procedure, shortened: as §1
# Rattus norvegicus [5] = assay: Maximum % decrease of blood glucose (deltaBG) was observed within 4 hour after administration orally at 5 mg/kg dose to fasted adult female rats versus a control group; assay type: functional; conditions: route oral; procedure, shortened: as §1
# Rattus norvegicus [6] = assay: Maximum % decrease of blood glucose (deltaBG) was observed within 4 hour after administration orally at 0.5 mg/kg dose to fasted adult female rats versus a control group; assay type: functional; conditions: route oral; procedure, shortened: as §1
# Rattus norvegicus [7] = assay: Maximum % decrease of blood glucose (deltaBG) was observed within 4 hour after administration orally at 25 mg/kg dose to fasted adult female rats versus a control group; assay type: functional; conditions: route oral; procedure, shortened: as §1
# Rattus norvegicus [8] = assay: Half-maximal effective dose was measured on rat blood glucose after administrating at 4 hr; assay type: functional
# Procedure, shortened: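 Adult fasted female Wistar rats (Chbb THOM, SPF, 200-220 g), food withdrawn 24 h; oral gavage of suspension in 1.5% Tylose (methylcellulose), 10 mL/kg. Retrobulbar blood under light halothane; glucose by hexokinase/G6PDH after HClO4 deproteinization, hourly to 4 h. ED50 from fit of glucose vs dose, y = b + [a × k/(k + x^nH)], Hill coefficient nH.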
# Rattus norvegicus [9] = assay: Maximum % decrease of blood glucose (deltaBG) was observed within 4 hour after administration orally at 0.1 mg/kg dose to fasted adult female rats versus a control group; assay type: functional; conditions: route oral; procedure, shortened: as §1
# [10] = Rattus norvegicus, Blood, 4 h, read-out: ED50
smiles,measurement,setting,value
CC(NC(=O)Cc1ccc(C(=O)O)cc1)c1ccc(N2CCCCC2)cc1 (stereo not drawn),Delta BG,Rattus norvegicus [1],Not significant
CC(NC(=O)Cc1ccc(C(=O)O)cc1)c1ccccc1N1CCCCC1C (stereo not drawn),Delta BG,Rattus norvegicus [2],-13%
same,Delta BG,Rattus norvegicus [3],-43%
O=C(Cc1ccc(C(=O)O)cc1)NC(CCc1ccccc1)c1ccccc1N1CCCCC1 (stereo not drawn),Delta BG,Rattus norvegicus [3],-38%
O=C(Cc1ccc(C(=O)O)cc1)N[C@H](c1ccccc1)c1ccccc1N1CCCCC1,Delta BG,Rattus norvegicus [4],Not significant
CCCC(CC(=O)Cc1ccc(C(=O)O)cc1)c1ccccc1N1CCCCC1 (stereo not drawn),Delta BG,Rattus norvegicus [3],-11%
CCCC(/N=C(\S)Cc1ccc(C(=O)O)cc1)c1ccccc1N1CCCCC1 (stereo not drawn),Delta BG,Rattus norvegicus [3],-35%
CCCC(c1ccccc1N1CCCCC1)N(C)C(=O)Cc1ccc(C(=O)O)cc1 (stereo not drawn),Delta BG,Rattus norvegicus [3],-12%
CC(NC(=O)Cc1ccc(C(=O)O)cc1)c1cc(Cl)ccc1N1CCCCC1 (stereo not drawn),Delta BG,Rattus norvegicus [5],-18%
same,Delta BG,Rattus norvegicus [3],-36%
CCOc1cc(CC(=O)NC(CC2CCCCCC2)c2ccccc2N2CCCCC2)ccc1C(=O)O (stereo not drawn),Delta BG,Rattus norvegicus [6],-19%
O=C(O)c1ccc(CCNC(=O)c2cc(Cl)ccc2N2CCCCCCCCC2)cc1,Delta BG,Rattus norvegicus [2],-29%
CCCC(NC(=O)Cc1ccc(C(=O)O)cc1)c1ccccc1-c1ccccc1 (stereo not drawn),Delta BG,Rattus norvegicus [3],-21%
CCCCC(NC(=O)Cc1ccc(C(=O)O)cc1)c1ccccc1N1CCCCC1 (stereo not drawn),Delta BG,Rattus norvegicus [6],-32%
COc1ccc(Cl)cc1C(C)NC(=O)Cc1ccc(C(=O)O)cc1 (stereo not drawn),Delta BG,Rattus norvegicus [3],-14%
CC(NC(=O)Cc1ccc(C(=O)O)cc1)c1cc(Cl)ccc1N1CCCC1 (stereo not drawn),Delta BG,Rattus norvegicus [3],-26%
CCN(CC)c1ccc(Cl)cc1C(=O)NCCc1ccc(C(=O)O)cc1,Delta BG,Rattus norvegicus [7],-35%
CC1CCCCN1c1ccc(Cl)cc1C(=O)NCCc1ccc(C(=O)O)cc1 (stereo not drawn),Delta BG,Rattus norvegicus [2],-16%
CC1CC(C)CN(c2ccc(Cl)cc2C(=O)NCCc2ccc(C(=O)O)cc2)C1 (stereo in doubt; 5h),Delta BG,Rattus norvegicus [6],-29%
same,ED50,Rattus norvegicus [8]; [10],0.33 mg/kg
same,Delta BG,Rattus norvegicus [2]; 1 mg/kg,-44%
CC1CC(C)CN(c2ccc(Cl)cc2C(C)NC(=O)Cc2ccc(C(=O)O)cc2)C1 (stereo not drawn),Delta BG,Rattus norvegicus [3],-20%
CC(NC(=O)Cc1ccc(C(=O)O)cc1)c1cc(Cl)ccc1N1CCCCCCC1 (stereo not drawn),Delta BG,Rattus norvegicus [1],Not significant
CCC(NC(=O)Cc1ccc(C(=O)O)cc1)c1ccccc1N1CCCCC1 (stereo not drawn),Delta BG,Rattus norvegicus [6],-28%
CC(NC(=O)Cc1ccc(C(=O)O)cc1)c1ccccc1N1CCCCCC1 (stereo not drawn),Delta BG,Rattus norvegicus [5],-29%
CCCCC(NC(=O)Cc1ccc(C(=O)O)c(OCC)c1)c1ccccc1N1CCCCC1 (stereo not drawn),Delta BG,Rattus norvegicus [6],-45%
same,Delta BG,Rattus norvegicus [9],-24%
CC(NC(=O)Cc1ccccc1C(=O)O)c1ccccc1N1CCCCC1 (stereo not drawn),Delta BG,Rattus norvegicus [1],Not significant
CC(NS(=O)(=O)Cc1ccc(C(=O)O)cc1)c1ccccc1N1CCCCC1 (stereo not drawn),Delta BG,Rattus norvegicus [1],Not significant
CCCC(NC(=O)Cc1ccc(C(=O)O)c(O)c1)c1ccccc1N1CCCCC1 (stereo not drawn),Delta BG,Rattus norvegicus [4],Not significant
same,Delta BG,Rattus norvegicus [3],-47%
CC(C(=O)NCc1ccc(C(=O)O)cc1)c1ccccc1N1CCCCC1 (stereo not drawn),Delta BG,Rattus norvegicus [5],-32%
CCOc1cc(CCNC(=O)c2cc(Cl)ccc2N2CCCCCCCC2)ccc1C(=O)O,Delta BG,Rattus norvegicus [2],-16%
O=C(O)c1ccc(CCNC(=O)c2cc(Cl)ccc2N2CCCC2)cc1,Delta BG,Rattus norvegicus [7],-18%
CC(NC(=O)Cc1ccc(C(=O)O)cc1)c1cc(Cl)ccc1N(C)C (stereo not drawn),Delta BG,Rattus norvegicus [3],-20%
CCCC(NC(=O)Cc1ccc(C(=O)O)cc1)c1ccccc1C1CCCCC1 (stereo not drawn),Delta BG,Rattus norvegicus [2],-9%
same,Delta BG,Rattus norvegicus [3],-31%
CC(C)CC(NC(=O)Cc1ccc(C(=O)O)cc1)c1ccccc1N1CCCCC1 (stereo not drawn),Delta BG,Rattus norvegicus [9],-30%
C=C(C)CC(NC(=O)Cc1ccc(C(=O)O)c(OCC)c1)c1ccccc1N1CCCCC1 (stereo not drawn),Delta BG,Rattus norvegicus [9],-31%
CC1CCCN(c2ccc(Cl)cc2C(=O)NCCc2ccc(C(=O)O)cc2)C1 (stereo not drawn),Delta BG,Rattus norvegicus [2],-22%
CC1CCN(c2ccccc2C(C)NC(=O)Cc2ccc(C(=O)O)cc2)CC1 (stereo not drawn),Delta BG,Rattus norvegicus [2],-27%
same,Delta BG,Rattus norvegicus [3],-46%
CC(C)C(NC(=O)Cc1ccc(C(=O)O)cc1)c1ccccc1N1CCCCC1 (stereo not drawn),Delta BG,Rattus norvegicus [6],-18%
CC(NC(=O)Cc1ccc(C(=O)O)cc1)c1ccccc1N1CCCCC1 (stereo not drawn),Delta BG,Rattus norvegicus [6],-31%
same,Delta BG,Rattus norvegicus [9],-13%
same,ED50,Rattus norvegicus [8],0.3 mg/kg
same,ED50,Rattus norvegicus [8]; [10],0.3 mg/kg
same,Delta BG,Rattus norvegicus [5],-49%
same,Delta BG,Rattus norvegicus [2],-41%
CC1CC(C)CN(c2ccc(Cl)cc2C(=O)NCCc2ccc(C(=O)O)cc2)C1 (stereo in doubt; 5i),Delta BG,Rattus norvegicus [2]; 1 mg/kg,-11%
CCC[C@H](NC(=O)Cc1ccc(C(=O)O)cc1)c1ccccc1N1CCCCC1,Delta BG,Rattus norvegicus [9],-29%
O=C(O)c1ccc(CCNC(=O)c2cc(Cl)ccc2N2CCCCCC2)cc1,Delta BG,Rattus norvegicus [2],-16%
CCOc1cc(CC(=O)N[C@H](CC(C)C)c2ccccc2N2CCCCC2)ccc1C(=O)O,Delta BG,Rattus norvegicus [4],Not significant
